As usually defined, the IC50 is the concentration that inhibits the measured activity by half.

Calls of active or inactive are those of the source. The calls are words filed in the database; no cut-off is given here. Where only a bound is given, the exact number is not on record here.

For one test, the target named is T1, Histone chaperone ASF1A (Homo sapiens, UniProt Q9Y294). As to the kind of experiment: Inhibition of His-tagged human Asf1a binding with H3/H4 assessed as fluorescence intensity after 30 mins by ALPHA assay.
T1 sequence (Q9Y294 whole entry): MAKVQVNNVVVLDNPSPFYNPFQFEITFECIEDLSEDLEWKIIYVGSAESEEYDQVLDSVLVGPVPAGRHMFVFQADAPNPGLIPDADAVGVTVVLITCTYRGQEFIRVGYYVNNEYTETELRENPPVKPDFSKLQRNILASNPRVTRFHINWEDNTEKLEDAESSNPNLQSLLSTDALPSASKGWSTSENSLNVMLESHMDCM
Regarding `COc1cc(C/C=N/NC(=O)c2ccc(NC(=O)c3ccccc3)cc2)cc(Br)c1O`, the IC50 is over 100 µM.

Regarding `COc1cc(/C=N/NC(=O)c2ccc(NC(=O)c3ccccc3)c(COCCN(C)C)c2)cc(Br)c1O`, the IC50 was over 100 µM.

Consider `O=C(N/N=C/c1cc(Br)ccc1O)c1ccncc1`, for which the IC50 came to 0.6 µM.

For the compound `COc1cc(/C=N/NC(=O)c2ccc(NC(C)=O)nc2)cc(Br)c1O`, the IC50 is over 100 µM.

`O=C(N/N=C/c1ccncc1)c1ccc(NC(=O)c2ccccc2)cc1`: the IC50 was over 100 µM.

With `COc1cc(/C=N/NC(=O)Cc2ccc(NC(=O)c3ccccc3)cc2)cc(Br)c1O`, the IC50 was over 100 µM.

Take `COc1cc(/C=N/NC(=O)c2ccncc2)cc(Br)c1O`: the IC50 was over 100 µM.

For the compound `COc1cc(CNNC(=O)c2ccc(NC(=O)c3ccccc3)cc2)cc(Br)c1O`, the IC50 is over 100 µM.

In the case of `COc1cc(/C=N/N(C)C(=O)c2ccc(NC(=O)c3ccccc3)cc2)cc(Br)c1O`, the IC50 is over 12 µM.

Turning to `COc1cc(CCNC(=O)c2ccc(NC(=O)c3ccccc3)cc2)cc(Br)c1O`, the IC50 was over 100 µM.

With `COc1cc(/C=N/NC(=O)c2ccc(NC(=O)c3ccccc3)cc2)ccc1O`, the IC50 was over 100 µM.

Consider `O=C(N/N=C/c1cccc(OCCN2CCOCC2)c1)c1ccc(NC(=O)c2ccccc2)cc1`, for which the IC50 is over 100 µM.

For the compound `COc1cc(/C=N/NC(=O)C2CCOCC2)cc(Br)c1O`, the IC50 is over 100 µM.

On to `COc1cc(/C=N/NC(=O)c2ccccc2)cc(Br)c1O`, for which the IC50 was over 100 µM.

Turning to `COc1cc(/C=N/NC(=O)c2ccc(NC(C)=O)cc2)cc(Br)c1O`, the IC50 was over 100 µM.

On to `COc1cc(/C=N/NC(=O)c2ccc(NC(=O)c3ccccc3)cc2)ccn1`, for which the IC50 is over 100 µM.

Regarding `COc1cc(/C=N/NC(=O)C2CCNCC2)cc(Br)c1O`, the IC50 was over 100 µM.

The next test deals with T1, Histone chaperone ASF1A. As to the kind of experiment: Inhibition of globular core domain of Asf1 (unknown origin) binding with H3/H4 after 15 to 30 mins by ELISA assay. Summed up:
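Wells coated with H3/H4 dimer at 1 μg/mL in PBS-T at 4°C overnight, then blocked with 5% milk in PBS-T. Asf1 globular core at 5 μM preincubated with compound at 100 μM (or various concentrations) for 1 h at 4°C. Samples diluted in 10 mM Tris pH 7.9, 1 mM DTT and bound to plate 1 h at room temperature. Bound Asf1 detected with anti-Asf1 and HRP secondary antibodies, then TMB for 15–30 min; OD read at 450 nm.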
On the technique in general: An ELISA detects its analyte on a solid surface through an enzyme-linked reagent.
Consider `COc1cc(C2C(Cl)C(=O)N2NC(=O)c2ccc(N)cc2)cc(Br)c1O` (configuration not stated), for which the inhibition entry is “Active”.

`COc1ccc(-c2cc([C@@H](O)[C@@H]3CCCCN3)c3ccccc3n2)cc1` (racemic): the inhibition result is “Active”.

Another test deals with MDA-MB-231. As to the kind of experiment: Cytotoxicity against human MDA-MB-231 cells assessed as inhibition of cell viability at 24 uM after 24 hrs by trypan blue exclusion assay. The class given is functional, cell-based. Put shortly: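 MDA-MB-231 cells grown to 80% confluence, seeded at 1.5 × 10^5 cells/mL and incubated overnight. Medium then replaced with serum-free medium containing drug at 24 μM. After 1 h, FBS added to each well. Viable cell density counted by trypan blue exclusion after a further 24 h. Viability expressed as percent of DMSO-only control.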
Regarding `COc1ccc(-c2cc(C(=O)N(C)C)c3ccccc3n2)cc1`, the inhibition result is “inactive”.

As for `CCN(CC)C(=O)c1cc(-c2ccc(OC)cc2)nc2ccccc12`, the inhibition result was “inactive”.

Turning to `COc1ccc(-c2cc([C@H](O)[C@@H]3CCCCN3)c3ccccc3n2)cc1` (racemic), the inhibition result is “Active”.

Regarding `COc1ccc(-c2cc(C(=O)C3CCCCN3)c3ccccc3n2)cc1` (configuration not stated), the inhibition result is “inactive”.

As for `COc1ccc(-c2cc(C(=O)N3CCOCC3)c3ccccc3n2)cc1`, the inhibition entry is “inactive”.

Regarding `COc1ccc(-c2cc([C@@H](O)[C@@H]3CCCCN3)c3ccccc3n2)cc1` (racemic), the inhibition entry is “Active”.

Regarding `COc1ccc(-c2cc(C(=O)NCCO)c3ccccc3n2)cc1`, the inhibition entry is “inactive”.

In the case of `COc1ccc(-c2cc(C(=O)N3CCCCC3)c3ccccc3n2)cc1`, the inhibition result was “inactive”.

Source of the values: ChEMBL document CHEMBL3393016, “Development of novel Asf1-H3/H4 inhibitors” (Bioorg Med Chem Lett, 2015).
